The results in this text go back to ChEMBL document CHEMBL4513216, “Probing the Open Global Health Chemical Diversity Library for Multistage-Active Starting Points for Next-Generation Antimalarials” (ACS Infect Dis, 2020).

A short description of the data set: Toxicity liver stage against HepG2, at 10uM. Details: test concentration 10 uM, cell line HepG2-A16-CD81EGFP. The following applies: human, HepG2-A16-CD81EGFP cells; read-out: INHIBITION
In kind it is cell-based. The method in brief:
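Uninfected HepG2-A16-CD81EGFP cells, 3 × 10^3 per well, 1536-well, plated on prespotted compound at 10 μM final, parasite-free screening media added to match infected plates; puromycin 10 μM positive, DMSO 0.5% negative; run in parallel with 48 h PbLuc assay at 37 °C, 5% CO2; viability by CellTiter-Glo luminescence, normalized to controls.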
Turning to `Cn1ncc(N2CCOCC2)c(Cl)c1=O`, the cytotoxicity at 10 µM is -13.8%.

Regarding `COC(=O)[C@H]1CN(C(=O)NC(C)C)CCN1C(=O)CSC`, the cytotoxicity at 10 µM was -6.52%.

As to `CNC(=O)C(C)(C)N1CCC[C@H]1C(=O)NC1CCCC1`, the cytotoxicity at 10 µM was -3.01%. `COc1ccc2c(c1)nc1n2[C@@H](CNCc2nccs2)COC1`: the cytotoxicity at 10 µM is -1.57%.

For `CCNC(=O)N1C[C@@H]2OCC(=O)N(C)[C@@H]2C1`, the cytotoxicity at 10 µM came to 7.65%. As to `CCNC(=O)N1CC[C@H]2CC(=O)N(C3CCCCC3)CC[C@H]2C1`, the cytotoxicity at 10 µM is -1.08%. Under `CCNC(=O)NC[C@H]1COCc2nc3cc(C)ccc3n21` stands 3.72%; under `CN1C[C@@H](O)[C@]2(CCN(C(=O)c3ccccc3)C2)S1(=O)=O`, 0.148%.

`O=c1cc(Cn2ccnc2)nc2n1CCCN(Cc1ccco1)C2`: the cytotoxicity at 10 µM was 7.77%. With `CC(=O)NCC(=O)N1CCOC2(CCCN(c3ccc(C)nn3)C2)C1` (stereo unspecified), the cytotoxicity at 10 µM is 0.876%.

For the molecule `CCO[C@@H]1CC[C@H]2[C@H]1OCCN2Cc1ccc(F)cc1`, the cytotoxicity at 10 µM turned out to be 10.3%. For the molecule `CC(=O)N1CCC2(CC1)CC(NC(=O)N(C)C)c1cc(C)ccc12` (stereo unspecified), the cytotoxicity at 10 µM worked out at 4.3%.

For the molecule `CCC(=O)N1CCC2(CC1)CC(Oc1ccccc1)CO2` (stereo unspecified), the cytotoxicity at 10 µM is 7.69%. On to `CC(C)NC(=O)c1cc2c(s1)CCN2C(=O)CN(C)C`, for which the cytotoxicity at 10 µM was 1.94%. With `Cc1cc(C(F)(F)F)nc(N2CCN3CCCC3C2)n1` (stereo unspecified), the cytotoxicity at 10 µM was found to be 4.78%. For `Cc1cc(-c2cc3nc(C)c(C)c(NCC4COCCO4)n3n2)no1` (stereo unspecified), the cytotoxicity at 10 µM amounted to 8.97%. Take `Cc1ccnc(C2COCCN2C)n1` (stereo unspecified): the cytotoxicity at 10 µM is 3.59%. Turning to `CCCc1cc(C(=O)NC(C)c2ccccc2)n(C)n1` (stereo unspecified), the cytotoxicity at 10 µM is -4.45%. For the molecule `CCc1noc(CCC(=O)N[C@@H]2CC[C@@H](n3ccnc3)[C@@H]2O)n1`, the cytotoxicity at 10 µM is -15.5%. Turning to `Cc1ccc2c(c1)C(=O)NCC1(CCN(C(=O)c3ccnn3C)CC1)O2`, the cytotoxicity at 10 µM is -16.6%. Take `O=c1[nH]c(N2CCCCC2)nc2c1CCN(Cc1cccnc1)C2`: the cytotoxicity at 10 µM was -3.07%. Take `CCCC(=O)N1CCN(Cc2cc(-c3ccncc3)nn2C)CC1`: the cytotoxicity at 10 µM is -27.1%.

In the case of `CS(=O)(=O)N1CCN(Cc2cccs2)CC(C(N)=O)C1` (stereo unspecified), the cytotoxicity at 10 µM came out at 18%.

As for `CN(C)CC1(O)CCN(S(=O)(=O)c2cccc(F)c2)C1` (stereo unspecified), the cytotoxicity at 10 µM turned out to be 2.36%. For `CN(C(=O)C1CCOCC1)[C@@H]1CCC[C@@H](N2CCCC2)[C@@H]1O`, the cytotoxicity at 10 µM was -6.22%.

`CCS(=O)(=O)CC(=O)Nc1ccc2oc(C3CC3)nc2c1`: the cytotoxicity at 10 µM is -5.4%.

Consider `CCn1nnnc1-c1cccc(NC(=O)CCc2cnn(C)c2)c1`, for which the cytotoxicity at 10 µM was -6.19%. As for `CS(=O)(=O)CCCNC(=O)Nc1sc2ccccc2c1Cl`, the figure is 6.54%; as for `Cc1ccc(C(=O)NC2CCCN(C)C2)c(=O)[nH]1` (stereo unspecified), -6.96%; as for `CC(C)Cc1noc(CN2CCCC(CNS(N)(=O)=O)C2)n1` (stereo unspecified), -4.88%. As for `CC(=O)NCc1ccc(C(=O)N2CCCc3c(F)ccc(C)c32)cc1`, the figure is -3.26%; as for `COCCN(C)CC1CCCN1S(=O)(=O)c1cccc(F)c1F` (stereo unspecified), 4.93%. Take `COc1c(C2CCCN2CC(=O)N(C)c2nccs2)c(C)nn1C` (stereo unspecified): the cytotoxicity at 10 µM was 3.37%. As to `Cc1cc(NCCC(=O)NC2CCCCC2)nc(-c2ccncc2)n1`, the cytotoxicity at 10 µM was -5.37%. Consider `CCOC(C)C(=O)Nc1ccc2c(ccn2CC)c1` (stereo unspecified), for which the cytotoxicity at 10 µM was 0.877%. Consider `CCOC(C)c1nc(CN2CCN(c3ncc(C)cn3)CC2)cs1` (stereo unspecified), for which the cytotoxicity at 10 µM is -0.509%. Take `CC(C)(C)N1CCN(C(=O)c2cccnc2-n2cncn2)CC1`: the cytotoxicity at 10 µM is 4.22%.

As for `CC(C)CNC(=O)CNC(=O)NC(c1nccs1)C1CC1` (stereo unspecified), the cytotoxicity at 10 µM was -6.66%. Take `Cc1nc(C(=O)N(C)CC2CCCO2)nn1-c1ccccc1C(C)C` (stereo unspecified): the cytotoxicity at 10 µM was -3.62%. As to `CNC(=O)C1CCCCN1C(=O)c1n[nH]c(=O)c2ccccc12` (stereo unspecified), the cytotoxicity at 10 µM was found to be 0.0666%. In the case of `CCc1cc(NC(=O)C2CCCN(C(=O)c3ccncc3)C2)[nH]n1` (stereo unspecified), the cytotoxicity at 10 µM is -8.18%.

On to `O=C(Nc1nnn[nH]1)c1ccc(-n2cccc2)c(F)c1`, for which the cytotoxicity at 10 µM was -1.63%. For `Cc1nn(CN(CC2CCOC2)C2CC2)c(=O)c2ccccc12` (stereo unspecified), the cytotoxicity at 10 µM is 4.77%. On to `Cc1ccc(C)c(CN2CCOC(c3noc(C)n3)C2)c1` (stereo unspecified), for which the cytotoxicity at 10 µM amounted to 5.12%. On to `Cc1nn(C)c(C)c1NC(=O)CN1CCc2c(nc(C(C)C)n2C)C1`, for which the cytotoxicity at 10 µM is -8.02%. As for `O=C(c1ccsc1)N1CCC2(CC1)CCN(S(=O)(=O)C1CC1)CC2`, the figure is -109%; as for `O=C(N[C@@H]1CN(Cc2ccco2)[C@@H]2CCCO[C@@H]21)c1cscn1`, -105%; as for `O=C1CC(c2ccncc2)C2(CCN(Cc3cccnc3)CC2)N1` (stereo unspecified), 6.26%. With `CCS(=O)(=O)N1CCC2(CCC2NC(=O)c2ccn(C)c2)CC1` (stereo unspecified), the cytotoxicity at 10 µM is -2.11%.

In the case of `O=C(c1ccc[nH]1)N1C[C@H]2CN(Cc3cccc(F)c3)C(=O)[C@H]2C1`, the cytotoxicity at 10 µM came out at 3.99%. `Cc1cc(C)n(CCCN(C)c2cc(C3CC3)ncn2)n1`: the cytotoxicity at 10 µM is -0.609%. As for `O=S(=O)(c1cccnc1)N1CCCCC1CCN1CCOCC1` (stereo unspecified), the figure is -3.03%; as for `CCC(C(=O)NCC1=CCN(C)CC1)c1ccccc1` (stereo unspecified), -7.66%; as for `CO[C@H]1CN(C(C)C)C[C@@H]1NC(=O)Nc1ccc2oc(C)cc2c1`, 0.0448%. With `COc1ccc(N2CCN(C(=O)CCc3n[nH]c(C)n3)CC2=O)cc1`, the cytotoxicity at 10 µM was -0.524%. In the case of `Cc1ccc(C(C(=O)O)N(C)CCN2CCOCC2)c(F)c1` (stereo unspecified), the cytotoxicity at 10 µM came out at 4.28%. Turning to `O=C(NCc1csc(-c2cnccn2)n1)c1cnn2c1CCCC2`, the cytotoxicity at 10 µM worked out at 0.209%.

On to `O=C(O)CN(Cc1ccsc1)CC1CCCO1` (stereo unspecified), for which the cytotoxicity at 10 µM is -4.39%. As for `CCc1ccc(CN(C)C(=O)c2ccc(CSc3nnc[nH]3)o2)nc1`, the figure is -2.19%. As to `O=C(O)c1ccnc(-c2ccnc(NCCc3ccc(F)cc3)n2)c1`, the cytotoxicity at 10 µM was 1.74%. For the molecule `CN(C)c1ccccc1C(=O)N1CCOC2(CNCCOC2)C1` (stereo unspecified), the cytotoxicity at 10 µM is -1.08%. As to `CC(C)c1nnc(NCc2cc3n(n2)CCN(C2CCCCC2)C3)s1`, the cytotoxicity at 10 µM was -4.63%. With `Cc1ccccc1-n1cc(-c2ccnc(N[C@@H](CO)C(C)C)n2)cn1`, the cytotoxicity at 10 µM was -3.39%. On to `CN(C)C(=O)c1cccnc1-c1ccc2c(c1)OCCO2`, for which the cytotoxicity at 10 µM worked out at 5.73%.

In the case of `CCn1cc(-c2cc(C(F)(F)F)n(CCCN)n2)cn1`, the cytotoxicity at 10 µM is -7.86%. `Cc1nc(-c2ccccc2)sc1CNC1CCc2ncnn2C1` (stereo unspecified): the cytotoxicity at 10 µM was -4.07%.

For `O=C(NCC1CCOC1)c1csc(-c2ccc(Cl)cc2)n1` (stereo unspecified), the cytotoxicity at 10 µM is -11.6%.

For the molecule `O=C(Cc1ccc2c(c1)CCC2)NCCNc1cnccn1`, the cytotoxicity at 10 µM is -0.037%. Turning to `COCCN1CCC(CNC(=O)C2(c3ccc(F)cc3)CCC2)CC1`, the cytotoxicity at 10 µM was -4.45%. As to `CC1CN(CC(=O)Nc2ccncc2)CCN1Cc1nccn1C` (stereo unspecified), the cytotoxicity at 10 µM is -13.7%. With `CCS(=O)(=O)N1CCC(NC(=O)c2cc(C)ccc2O)CC1`, the cytotoxicity at 10 µM was -8.92%. For the molecule `Cn1cc(CC2CCN(C(=O)NCc3cccc(C#N)c3)C2)cn1` (stereo unspecified), the cytotoxicity at 10 µM was -12.3%. As for `Cc1cc(C(=O)N2CCCC(n3nc(C)cc3C)C2)on1` (stereo unspecified), the cytotoxicity at 10 µM was -7.69%. Under `Cc1cc(CN2CCN(CCOc3cccc(C#N)c3)CC2)no1` stands -11.6%; under `O=C(NCCN1CCc2ccccc2C1)c1scnc1Cl`, -4.84%. As for `O=C(c1ccc(Br)o1)N1CCCCC1Cn1cccn1` (stereo unspecified), the cytotoxicity at 10 µM is -5.31%. Regarding `CNS(=O)(=O)c1cccc(CNc2ccc(C(F)(F)F)nn2)c1`, the cytotoxicity at 10 µM is -11.4%. Turning to `CN1C(=O)CCC12CCC(NCc1ccsc1)CC2` (stereo unspecified), the cytotoxicity at 10 µM is 3.56%. For the molecule `CNC(=O)CN1CC[C@H]2CN(C(=O)c3cccc(C)c3)C[C@H]2C1`, the cytotoxicity at 10 µM is -2.45%. `COCCN1CCc2ncnc(-c3ccccc3)c2CC1`: the cytotoxicity at 10 µM worked out at 9.99%. For the molecule `C[C@H]1CN(c2ccccn2)C[C@@]12CCN(c1cccnc1)C2=O`, the cytotoxicity at 10 µM was -2.62%.

As for `Cc1ccsc1C(=O)N1CCc2ncc(CN3CCCC3)n2CC1`, the cytotoxicity at 10 µM was -111%. For the molecule `O=C1N(CC2CCCC2)CCC12CCN(c1ncc(F)cn1)CC2`, the cytotoxicity at 10 µM amounted to 11.2%. `Cc1nnc(N2CCCC3(CN(Cc4nccs4)CCO3)C2)o1` (stereo unspecified): the cytotoxicity at 10 µM was found to be 2.08%. Regarding `COc1ccc(CN2CCC3(CCN(c4cccnc4)C3=O)C2)cc1` (stereo unspecified), the cytotoxicity at 10 µM was 5.16%. With `CN(C)c1ncc(-c2cccc(F)c2)c(C2CNCCO2)n1` (stereo unspecified), the cytotoxicity at 10 µM is -29.9%. On to `Cc1oncc1C(=O)N1CC[C@@H]2[C@@H]1CC(=O)N2Cc1cccnc1`, for which the cytotoxicity at 10 µM came to 5.44%.

On to `O=C1COC2(CCN(CC3CCC3)CC2)CN1c1cncnc1`, for which the cytotoxicity at 10 µM is -1.11%. As for `CN(C)C[C@H]1C[C@@H]2CN(Cc3ccoc3)C[C@@H]2O1`, the figure is 4.85%; as for `CCN1CCC2(CC1)CC(COC)N(Cc1csc(C)n1)C2` (stereo unspecified), 6.68%; as for `COCCN1C[C@@H](C)[C@@]2(COCCN(C(=O)c3cnc(C)cn3)C2)C1`, -0.665%. Consider `CCN1Cc2nccn2CC(COCc2csc(C)n2)C1` (stereo unspecified), for which the cytotoxicity at 10 µM amounted to 3.86%. As for `COCC1CC2(CCN(Cc3ccccn3)CC2)CN1c1ncccn1` (stereo unspecified), the figure is 14.4%; as for `Cc1nc(CO[C@@H]2CC[C@H]3[C@H]2OCCN3Cc2cccnc2)cs1`, -1.43%. For the molecule `COCCN(C)CC(=O)N1C[C@@H]2CC[C@H]1CN(C(=O)c1ccncc1)C2`, the cytotoxicity at 10 µM is -0.908%. As for `O=C1NCC2(CCC(C(=O)N3CCCC(O)C3)CC2)Oc2ccccc21` (stereo unspecified), the cytotoxicity at 10 µM was -24.1%.
